Laboratory results: PMC7790458 (Journal of the American Chemical Society, 2020)

Key:
[1] = Cleavage of acc peptide by human serum; format: in vitro ADME; conditions: fluorescence (Figure S8)
How it was run: (§1)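 Substrate is an N-acetylated peptide with 7-amino-4-carbamoylmethylcoumarin (acc) coupled directly to the P1 residue as an antibiotic surrogate, made by solid-phase synthesis. The substrate is incubated in human or mouse serum, and cleavage is followed as release of free fluorescent amino coumarin.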

[2] = Cleavage of acc peptide by mouse serum; format: in vitro ADME; conditions: compared with human serum
How it was run: as §1

[3] = system: periplasmic extract of E. coli K12 MG1655; experiment: acc release from fluorogenic peptides in periplasmic extract; format: biochemical; conditions: HPLC analysis (Figure S9)
E. coli ΔbamBΔtolC = experiment: MIC, CLSI broth microdilution; format: cell-based; conditions: MH-II broth with dipyridyl
E. coli ΔsurA = experiment: MIC, CLSI broth microdilution; format: cell-based; conditions: MH-II broth with dipyridyl
S. aureus Newman = experiment: MIC, CLSI broth microdilution; format: cell-based; conditions: MH-II broth with dipyridyl

| Compound | half-life of acc release [1] | cleavage by mouse serum [2] | substrate consumption at the end of the reaction [3] | MIC (E. coli ΔbamBΔtolC) | MIC (E. coli ΔsurA) | MIC (S. aureus Newman) |
| --- | --- | --- | --- | --- | --- | --- |
| Ac-WSPKYM-acc [compound 1] | 3 to 4 h | cleaved more rapidly | fully consumed |  |  |  |
| CC(=O)NC[C@H]1CN(c2ccc(N3CCN(C(=O)CO)CC3)c(F)c2)C(=O)O1 [eperezolid] |  |  |  | susceptible |  |  |
| eperezolid-NH2 [compound 5] |  |  |  | > 171 µM | 43 µM | 43 µM |
